Reference: ChEMBL document CHEMBL4118247, “Development of the first small molecule histone deacetylase 6 (HDAC6) degraders” (Bioorg Med Chem Lett, 2018)
Active and inactive are the calls of the source. No cut-off for these calls is given here.

Experiments:
Assay type in all cases: cell-based
[1] = biological target: T1, Protein cereblon/Histone deacetylase 1 (Homo sapiens) (UniProt Q13547+Q96SW2); test: Induction of CRBN ubiquitin ligase-mediated HDAC1 degradation in human MCF7 cells assessed as increase in acetylated H3 levels at 2 uM after 12 hrs by immunoblotting analysis
T1 sequence (Q13547 whole entry, looked up): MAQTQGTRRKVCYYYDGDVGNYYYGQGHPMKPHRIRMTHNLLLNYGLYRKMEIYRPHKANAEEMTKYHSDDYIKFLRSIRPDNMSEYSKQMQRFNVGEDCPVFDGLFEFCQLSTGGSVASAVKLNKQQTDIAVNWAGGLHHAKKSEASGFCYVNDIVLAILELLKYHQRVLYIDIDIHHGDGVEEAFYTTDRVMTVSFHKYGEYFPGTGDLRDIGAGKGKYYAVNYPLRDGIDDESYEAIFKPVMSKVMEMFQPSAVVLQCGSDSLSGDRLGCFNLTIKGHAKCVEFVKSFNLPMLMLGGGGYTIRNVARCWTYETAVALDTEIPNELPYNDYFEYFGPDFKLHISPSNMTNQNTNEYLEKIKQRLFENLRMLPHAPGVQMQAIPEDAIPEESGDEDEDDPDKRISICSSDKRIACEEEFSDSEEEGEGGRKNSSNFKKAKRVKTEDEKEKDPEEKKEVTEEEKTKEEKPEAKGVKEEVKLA
T1 sequence (Q96SW2 whole entry, looked up): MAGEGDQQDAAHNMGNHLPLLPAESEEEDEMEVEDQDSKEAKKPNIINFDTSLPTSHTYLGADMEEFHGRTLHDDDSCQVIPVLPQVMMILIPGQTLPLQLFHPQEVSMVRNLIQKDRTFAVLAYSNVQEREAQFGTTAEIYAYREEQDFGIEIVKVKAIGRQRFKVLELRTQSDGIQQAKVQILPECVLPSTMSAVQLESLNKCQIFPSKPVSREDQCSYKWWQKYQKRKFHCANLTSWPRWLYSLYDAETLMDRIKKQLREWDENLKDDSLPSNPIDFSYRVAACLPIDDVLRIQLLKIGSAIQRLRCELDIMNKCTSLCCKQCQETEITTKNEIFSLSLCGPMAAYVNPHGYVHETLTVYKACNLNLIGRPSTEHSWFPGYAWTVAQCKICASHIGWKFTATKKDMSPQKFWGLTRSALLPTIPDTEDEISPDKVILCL

[2] = biological target: T2, Protein cereblon/Protein deacetylase HDAC6 (Homo sapiens, UniProt Q9UBN7+Q96SW2); test: (§1) Induction of CRBN ubiquitin ligase-mediated HDAC6 degradation in human MCF7 cells assessed as increase in acetylated alpha-tubulin levels at 2 uM at 2 uM preincubated for 1 hr with CRBN ligand pomalidomide followed by compound addition for 12 hrs by immunoblotting analysis
In short: (§2)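 MCF-7 cells pre-treated 1 h with 5 µM MG132, 5 µM pomalidomide or DMSO vehicle, then given 2 µM degrader or vehicle for 12 h. Whole-cell lysate immunoblotted for HDAC6 and acetylated α-tubulin.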
Target sequence in this assay (Q96SW2 whole entry, looked up): as above
Target sequence in this assay (Q9UBN7 whole entry, looked up): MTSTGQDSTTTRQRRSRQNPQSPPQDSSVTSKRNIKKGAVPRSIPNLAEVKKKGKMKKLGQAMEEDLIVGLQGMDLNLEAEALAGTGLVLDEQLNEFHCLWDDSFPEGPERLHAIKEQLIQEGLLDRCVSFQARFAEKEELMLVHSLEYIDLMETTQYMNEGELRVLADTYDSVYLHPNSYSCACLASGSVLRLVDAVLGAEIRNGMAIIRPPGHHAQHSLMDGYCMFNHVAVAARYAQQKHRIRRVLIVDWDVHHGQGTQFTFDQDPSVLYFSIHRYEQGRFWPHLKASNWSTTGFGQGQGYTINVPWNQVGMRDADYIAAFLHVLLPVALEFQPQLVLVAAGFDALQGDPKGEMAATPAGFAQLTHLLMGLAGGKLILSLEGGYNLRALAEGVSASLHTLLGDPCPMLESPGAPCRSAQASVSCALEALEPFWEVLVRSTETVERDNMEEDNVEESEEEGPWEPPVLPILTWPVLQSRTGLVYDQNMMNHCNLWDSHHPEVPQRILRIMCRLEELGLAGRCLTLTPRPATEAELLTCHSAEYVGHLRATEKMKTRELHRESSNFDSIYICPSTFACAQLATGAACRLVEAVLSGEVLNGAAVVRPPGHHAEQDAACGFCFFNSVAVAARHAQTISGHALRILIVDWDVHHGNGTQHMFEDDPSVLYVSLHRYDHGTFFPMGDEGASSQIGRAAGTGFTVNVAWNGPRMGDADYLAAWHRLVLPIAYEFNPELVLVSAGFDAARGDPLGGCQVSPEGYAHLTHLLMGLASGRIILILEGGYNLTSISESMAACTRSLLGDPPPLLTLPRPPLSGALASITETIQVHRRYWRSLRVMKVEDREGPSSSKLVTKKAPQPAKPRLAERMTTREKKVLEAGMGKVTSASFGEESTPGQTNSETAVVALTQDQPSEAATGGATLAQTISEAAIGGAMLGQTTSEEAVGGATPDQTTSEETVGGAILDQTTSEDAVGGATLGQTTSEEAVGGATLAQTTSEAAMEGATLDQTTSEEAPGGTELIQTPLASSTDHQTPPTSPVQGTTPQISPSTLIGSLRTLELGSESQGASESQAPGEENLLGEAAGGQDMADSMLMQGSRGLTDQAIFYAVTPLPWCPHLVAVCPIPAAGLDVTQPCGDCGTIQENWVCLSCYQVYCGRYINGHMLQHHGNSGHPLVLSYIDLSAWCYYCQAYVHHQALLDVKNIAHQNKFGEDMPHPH

[3] = biological target: T1, Protein cereblon/Histone deacetylase 1 (Homo sapiens); test: Induction of CRBN ubiquitin ligase-mediated HDAC1 degradation in human MCF7 cells assessed as decrease in HDAC1 levels at 5 uM after 12 hrs by immunoblotting analysis
In short: (§3)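 MCF-7 cells exposed to bifunctional degraders at 5 µM for 12 h. Whole-cell lysate run on SDS-PAGE and immunoblotted for HDAC1, HDAC2, HDAC4 and HDAC6.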

[4] = biological target: T2, Protein cereblon/Protein deacetylase HDAC6; test: Induction of CRBN ubiquitin ligase-mediated HDAC6 degradation in human MCF7 cells assessed as increase in acetylated alpha-tubulin levels at 1.1 to 10 uM after 12 hrs by immunoblotting analysis
In short: (§4)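 MCF-7 cells treated for 12 h across a range of 5 nM to 10 µM. Whole-cell lysate immunoblotted for HDAC6 and acetylated α-tubulin. Band intensities quantified by densitometry and curve-fitted to derive half-maximal degradation.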
Target sequence in this assay (Q96SW2 whole entry, looked up): as the sequence (Q96SW2 whole entry, looked up) above
Target sequence in this assay (Q9UBN7 whole entry, looked up): as the sequence (Q9UBN7 whole entry, looked up) above

[5] = biological target: T2, Protein cereblon/Protein deacetylase HDAC6; test: Induction of CRBN ubiquitin ligase-mediated HDAC6 degradation in human MCF7 cells assessed as increase in acetylated alpha-tubulin levels at 2 uM after 2 hrs by immunoblotting analysis
In short: (§5)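 Time course in MCF-7 cells: 2 µM degrader or DMSO vehicle for 0–8 h. Whole-cell lysate immunoblotted for HDAC6 and acetylated α-tubulin.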
Target sequence in this assay (Q96SW2 whole entry, looked up): as the sequence (Q96SW2 whole entry, looked up) above
Target sequence in this assay (Q9UBN7 whole entry, looked up): as the sequence (Q9UBN7 whole entry, looked up) above

[6] = biological target: T2, Protein cereblon/Protein deacetylase HDAC6; test: as §1, with “uM” for “uM at 2 uM”, “100 nM pan-HDAC inhibitor N-hydroxy-8-(2-(4-methoxybenzylidene)hydrazinyl)-8-oxooctanamide” for “CRBN ligand pomalidomide”
In short: (§6)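 MCF-7 cells pre-treated 1 h with pan-HDAC inhibitor (1 µM or 100 nM) or DMSO vehicle, then given 2 µM degrader or vehicle for 12 h. Whole-cell lysate immunoblotted for HDAC6 and acetylated α-tubulin.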
Target sequence in this assay (Q96SW2 whole entry, looked up): as the sequence (Q96SW2 whole entry, looked up) above
Target sequence in this assay (Q9UBN7 whole entry, looked up): as the sequence (Q9UBN7 whole entry, looked up) above

[7] = biological target: T2, Protein cereblon/Protein deacetylase HDAC6; test: Induction of CRBN ubiquitin ligase-mediated HDAC6 degradation in human MCF7 cells assessed as increase in acetylated alpha-tubulin levels at 2 uM preincubated for 1 hr with proteosome-inhibitor MG132 followed by compound addition for 12 hrs by immunoblotting analysis; in short: as §2
Target sequence in this assay (Q96SW2 whole entry, looked up): as the sequence (Q96SW2 whole entry, looked up) above
Target sequence in this assay (Q9UBN7 whole entry, looked up): as the sequence (Q9UBN7 whole entry, looked up) above

[8] = biological target: T2, Protein cereblon/Protein deacetylase HDAC6; test: (§7) Induction of CRBN ubiquitin ligase-mediated HDAC6 degradation in human MCF7 cells assessed as decrease in HDAC6 levels at 2 uM preincubated for 1 hr with 100 nM pan-HDAC inhibitor N-hydroxy-8-(2-(4-methoxybenzylidene)hydrazinyl)-8-oxooctanamide followed by compound addition for 12 hrs by immunoblotting analysis; in short: as §6
Target sequence in this assay (Q96SW2 whole entry, looked up): as the sequence (Q96SW2 whole entry, looked up) above
Target sequence in this assay (Q9UBN7 whole entry, looked up): as the sequence (Q9UBN7 whole entry, looked up) above

[9] = biological target: T2, Protein cereblon/Protein deacetylase HDAC6; test: Induction of CRBN ubiquitin ligase-mediated HDAC6 degradation in human MCF7 cells assessed as decrease in HDAC6 levels at 2 uM preincubated for 1 hr with proteosome-inhibitor MG132 followed by compound addition for 12 hrs by immunoblotting analysis; in short: as §2
[10] = biological target: T2, Protein cereblon/Protein deacetylase HDAC6; test: Induction of CRBN ubiquitin ligase-mediated HDAC6 degradation in human MCF7 cells assessed as decrease in HDAC6 levels at 2 uM after 2 hrs by immunoblotting analysis; in short: as §5
[11] = biological target: T2, Protein cereblon/Protein deacetylase HDAC6; test: Induction of CRBN ubiquitin ligase-mediated HDAC6 degradation in human MCF7 cells assessed as decrease in HDAC6 levels at 2 uM preincubated for 1 hr with CRBN ligand pomalidomide followed by compound addition for 12 hrs by immunoblotting analysis; in short: as §2
[12] = biological target: T3, Protein cereblon/Histone deacetylase 2 (Homo sapiens) (UniProt Q92769+Q96SW2); test: Induction of CRBN ubiquitin ligase-mediated HDAC2 degradation in human MCF7 cells assessed as increase in acetylated H3 levels at 2 uM after 12 hrs by immunoblotting analysis
T3 sequence (Q92769 whole entry, looked up): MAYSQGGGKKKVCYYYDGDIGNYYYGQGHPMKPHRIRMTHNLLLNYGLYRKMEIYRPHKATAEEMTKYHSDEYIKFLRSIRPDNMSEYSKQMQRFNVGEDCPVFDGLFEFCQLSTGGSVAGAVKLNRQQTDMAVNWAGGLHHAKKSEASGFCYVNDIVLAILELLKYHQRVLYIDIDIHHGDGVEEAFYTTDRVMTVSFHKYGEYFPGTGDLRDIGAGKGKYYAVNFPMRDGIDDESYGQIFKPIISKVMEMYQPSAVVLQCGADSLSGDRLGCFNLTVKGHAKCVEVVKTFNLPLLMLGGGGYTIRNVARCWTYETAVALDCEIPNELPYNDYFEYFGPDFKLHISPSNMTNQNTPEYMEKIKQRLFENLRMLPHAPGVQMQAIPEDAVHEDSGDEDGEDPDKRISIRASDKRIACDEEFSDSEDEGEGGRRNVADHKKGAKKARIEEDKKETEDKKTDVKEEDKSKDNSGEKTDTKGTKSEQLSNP
T3 sequence (Q96SW2 whole entry, looked up): as the sequence (Q96SW2 whole entry, looked up) above

[13] = biological target: Protein cereblon/Histone deacetylase 4 (Homo sapiens) (UniProt P56524+Q96SW2); test: Induction of CRBN ubiquitin ligase-mediated HDAC4 degradation in human MCF7 cells assessed as decrease in HDAC4 levels at 5 uM after 12 hrs by immunoblotting analysis; in short: as §3
Sequence of Protein cereblon/Histone deacetylase 4 (Homo sapiens) (P56524 whole entry, looked up): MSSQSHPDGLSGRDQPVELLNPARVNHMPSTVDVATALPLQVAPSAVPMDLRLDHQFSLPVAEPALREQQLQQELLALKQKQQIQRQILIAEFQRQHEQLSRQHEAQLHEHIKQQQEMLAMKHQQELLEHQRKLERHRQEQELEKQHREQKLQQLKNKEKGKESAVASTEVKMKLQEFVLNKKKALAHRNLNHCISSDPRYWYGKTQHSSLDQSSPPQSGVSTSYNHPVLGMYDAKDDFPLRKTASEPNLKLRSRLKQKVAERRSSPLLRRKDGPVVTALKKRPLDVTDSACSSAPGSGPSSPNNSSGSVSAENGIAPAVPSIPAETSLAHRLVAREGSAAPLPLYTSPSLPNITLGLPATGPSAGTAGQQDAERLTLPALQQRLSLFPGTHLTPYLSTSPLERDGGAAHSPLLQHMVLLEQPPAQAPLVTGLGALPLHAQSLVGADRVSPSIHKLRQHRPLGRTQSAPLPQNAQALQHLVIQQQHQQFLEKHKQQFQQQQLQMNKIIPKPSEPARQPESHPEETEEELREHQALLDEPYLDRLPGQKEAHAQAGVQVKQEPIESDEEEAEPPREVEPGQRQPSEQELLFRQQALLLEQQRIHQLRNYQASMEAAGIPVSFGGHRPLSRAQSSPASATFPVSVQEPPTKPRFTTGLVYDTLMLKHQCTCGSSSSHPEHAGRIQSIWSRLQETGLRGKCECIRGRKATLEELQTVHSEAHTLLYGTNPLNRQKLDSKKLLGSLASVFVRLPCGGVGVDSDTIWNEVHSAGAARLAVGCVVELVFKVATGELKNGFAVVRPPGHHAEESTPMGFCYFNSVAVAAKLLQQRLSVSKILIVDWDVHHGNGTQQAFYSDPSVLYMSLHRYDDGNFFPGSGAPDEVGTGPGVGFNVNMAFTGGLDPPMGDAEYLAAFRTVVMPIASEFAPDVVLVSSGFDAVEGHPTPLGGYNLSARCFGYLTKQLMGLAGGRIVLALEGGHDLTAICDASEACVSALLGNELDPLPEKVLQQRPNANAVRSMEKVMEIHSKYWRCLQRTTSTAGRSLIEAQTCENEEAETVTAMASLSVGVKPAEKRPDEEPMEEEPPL
Sequence of Protein cereblon/Histone deacetylase 4 (Homo sapiens) (Q96SW2 whole entry, looked up): as the sequence (Q96SW2 whole entry, looked up) above

[14] = biological target: T2, Protein cereblon/Protein deacetylase HDAC6; test: Induction of CRBN ubiquitin ligase-mediated HDAC6 degradation in human MCF7 cells assessed as decrease in HDAC6 levels after 12 hrs by immunoblotting analysis; in short: as §4
[15] = biological target: T2, Protein cereblon/Protein deacetylase HDAC6; test: Induction of CRBN ubiquitin ligase-mediated HDAC6 degradation in human MCF7 cells assessed as decrease in HDAC6 levels at 5 uM after 12 hrs by immunoblotting analysis; in short: as §3
[16] = biological target: T2, Protein cereblon/Protein deacetylase HDAC6; test: Induction of CRBN ubiquitin ligase-mediated HDAC6 degradation in human MM1S cells assessed as increase in acetylated alpha-tubulin levels at =>80 nM after 6 hrs by immunoblotting analysis
In short: (§8)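 MM.1S cells treated for 6 h at a range of concentrations. Whole-cell lysate immunoblotted for HDAC6 and acetylated α-tubulin.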

[17] = biological target: T2, Protein cereblon/Protein deacetylase HDAC6; test: Induction of CRBN ubiquitin ligase-mediated HDAC6 degradation in human MM1S cells assessed as decrease in HDAC6 levels at =>80 nM after 6 hrs by immunoblotting analysis; in short: as §8
[18] = biological target: T2, Protein cereblon/Protein deacetylase HDAC6; test: as §7, with “1 uM” for “100 nM”; in short: as §6
[19] = biological target: T3, Protein cereblon/Histone deacetylase 2 (Homo sapiens); test: Induction of CRBN ubiquitin ligase-mediated HDAC2 degradation in human MCF7 cells assessed as decrease in HDAC2 levels at 5 uM after 12 hrs by immunoblotting analysis; in short: as §3
[20] = biological target: Histone deacetylase (Homo sapiens) (UniProt Q13547+O15379+Q9UBN7+Q92769+Q9UQL6+Q8WUI4+Q9BY41+Q96DB2+P56524+Q9UKV0+Q969S8); test: Inhibition of HDAC in human MCF7 cells assessed as increase in acetylated H3 levels at 2 uM after 12 hrs by immunoblotting analysis

O=C(CCCCCCC(=O)N/N=C/c1ccc(OCCOCCOCCn2cc(CNc3cccc4c3C(=O)N(C3CCC(=O)NC3=O)C4=O)nn2)cc1)NO (centres undefined)
Activity [1]: Active
Activity [2]: inactive
Activity [3]: inactive
Activity [4]: Active
Activity [5]: Active
Activity [6]: Active
Activity [7]: inactive
Activity [8]: Active
Activity [9]: inactive
Activity [10]: Active
Activity [11]: inactive
Activity [12]: Active
Activity [13]: inactive
Activity [14]: Dose-dependent effect
DC50 [14]: 34 nM
Emax [14]: 70.5%
Activity [15]: Active
Activity [16]: Active
Activity [17]: Active
Activity [18]: inactive
Activity [19]: inactive

O=C(CCCCCCC(=O)N/N=C/c1ccc(OCCn2cc(CNc3cccc4c3C(=O)N(C3CCC(=O)NC3=O)C4=O)nn2)cc1)NO (centres undefined)
Activity [3]: inactive
Activity [13]: inactive
Activity [15]: Active
Activity [19]: inactive

COc1ccc(/C=N/NC(=O)CCCCCCC(=O)NO)cc1
inhibition [20]: Active

O=C(CCCCCCC(=O)N/N=C/c1ccc(OCCOCCn2cc(CNc3cccc4c3C(=O)N(C3CCC(=O)NC3=O)C4=O)nn2)cc1)NO (centres undefined)
Activity [3]: inactive
Activity [13]: inactive
Activity [15]: Active
Activity [19]: inactive

O=C(CCCCCCC(=O)N/N=C/c1ccc(OCCOCCOCCOCCn2cc(CNc3cccc4c3C(=O)N(C3CCC(=O)NC3=O)C4=O)nn2)cc1)NO (centres undefined)
Activity [3]: inactive
Activity [13]: inactive
Activity [15]: Active
Activity [19]: inactive
